Active and inactive are the calls of the source. The rule behind the calls is not given here. Peptide text beside a SMILES is read from it. * marks the point of attachment. X1 = CCC(=C(c1ccc(OCCN2CCCCCC2)cc1)c1ccc(OCCN2CCCCCC2)cc1)c1cccc(C(=O)*)c1
Experiments:
[1] = biological target: T1, Proteasome Macropain subunit MB1 (Homo sapiens, UniProt P28074); experiment: Inhibition of chymotrypsin-like activity of human 20S proteasome using Suc-LLVY-MCA as substrate measured for 1 hr by fluorescence assay
T1 sequence (P28074 whole entry): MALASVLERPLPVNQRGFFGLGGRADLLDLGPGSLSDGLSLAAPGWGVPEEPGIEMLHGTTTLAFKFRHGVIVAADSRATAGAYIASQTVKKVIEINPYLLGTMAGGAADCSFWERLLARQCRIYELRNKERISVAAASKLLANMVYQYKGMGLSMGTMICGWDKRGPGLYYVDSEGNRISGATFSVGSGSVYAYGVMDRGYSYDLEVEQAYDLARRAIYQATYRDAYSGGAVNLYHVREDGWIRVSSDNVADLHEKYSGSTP
How it was run: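 Purified human 20S proteasome with 50 µM fluorogenic substrate in 25 mM HEPES pH 8.0, 0.5 mM EDTA, 0.03% SDS. Inhibitor range 0.1–10 µM, with the table footnote giving 0.5–8 µM. IC₅₀ from inhibition curves; n = 3.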

[2] = biological target: T1, Proteasome Macropain subunit MB1; experiment: Inhibition of chymotrypsin-like activity of human 26S proteasome using Suc-LLVY-MCA as substrate measured for 1 hr by fluorescence assay
How it was run: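 Purified 26S proteasome with 50 µM fluorogenic substrate in 50 mM HEPES pH 7.5, 40 mM KCl, 5 mM MgCl₂, BSA, 0.5 mM ATP, 1 mM DTT. Inhibitor range 0.1–40 µM. AMC fluorescence monitored 1 h at 37 °C. IC₅₀ from inhibition curves; n = 3.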

[3] = biological target: T1, Proteasome Macropain subunit MB1; experiment: Inhibition of chymotrypsin-like activity of human 26S proteasome using Z-LLE-MCA as substrate measured for 1 hr in presence of ATPgammaS by fluorescence assay
[4] = biological target: T1, Proteasome Macropain subunit MB1; experiment: Inhibition of chymotrypsin-like activity of 26S proteasome in human KMS11 cells using […] as substrate after 24 to 48 hrs by luminescence-based assay; format: cell-based
How it was run: (§1)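 Intracellular proteasome assay. Cells seeded in triplicate at 5 × 10³ cells/well and incubated 24 or 48 h with 0.1–10 µM inhibitor, 0.5% final DMSO. Proteasome-Glo reagent with aminoluciferin-linked peptide substrates lyses the cells; luminescence read after 15 min. IC₅₀ taken from inhibition curves.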

[5] = biological target: T1, Proteasome Macropain subunit MB1; experiment: Inhibition of chymotrypsin-like activity of 26S proteasome in human RPMI8226 cells using […] as substrate after 24 to 48 hrs by luminescence-based assay; format: cell-based; how it was run: as §1
[6] = tested on: KMS-11; experiment: Cytotoxicity against human KMS11 cells after 24 to 48 hrs by CellTiter-Glo assay; format: functional
How it was run: (§2)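 RPMI8226 or KMS-11 cells seeded in triplicate wells at 5 × 10² cells/well and exposed to 0.1–10 µM compound (DMSO) for 24 or 48 h. Survival read as cellular ATP level; Cyt₅₀ derived from concentration–survival curves.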

[7] = tested on: RPMI-8226; experiment: Cytotoxicity against human RPMI8226 cells after 24 to 48 hrs by CellTiter-Glo assay; format: functional; how it was run: as §2
[8] = tested on: KMS-11; experiment: Cytotoxicity against human KMS11 cells at 10 uM by CellTiter-Glo assay; format: functional, cell-based; settings: TDE = time-dependent effect
How it was run: (§3)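 Cells cultured with each compound at 10 µM, with viability followed over time by ATP assay. Mock-treated cells define 100%; values are means of three independent experiments.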

[9] = tested on: RPMI-8226; experiment: Cytotoxicity against human RPMI8226 cells assessed as reduction in cell viability at 10 uM after 2 to 48 hrs by CellTiter-Glo assay; format: functional, cell-based; how it was run: as §3

Compound	IC50 [1] [µM]	IC50 [2] [µM]	IC50 [3] [µM]	IC50 [4] [µM]	IC50 [5] [µM]	CC50 [6] [µM]	CC50 [7] [µM]	Activity [8]	Activity [9]
N=C(N)NCCC[C@H](NC(=O)[C@H](CCCNC(=N)N)NC(=O)[C@H](CCCNC(=N)N)NC(=O)[C@H](CCCNC(=N)N)NC(=O)[C@H](CCCNC(=N)N)NC(=O)[C@H](CCCNC(=N)N)NC(=O)[C@H](CCCNC(=N)N)NC(=O)[C@H](CCCNC(=N)N)NC(=O)CN)C(N)=O	> 8	> 40	–	–	–	–	–	–	–
CCC(=C(c1ccc(OCCN2CCCCCC2)cc1)c1ccc(OCCN2CCCCCC2)cc1)c1cccc(C(=O)NCC(=O)N[C@@H](CCCNC(=N)N)C(=O)N[C@@H](CCCNC(=N)N)C(=O)N[C@@H](CCCNC(=N)N)C(=O)N[C@@H](CCCNC(=N)N)C(=O)N[C@@H](CCCNC(=N)N)C(=O)N[C@@H](CCCNC(=N)N)C(=O)N[C@@H](CCCNC(=N)N)C(=O)N[C@@H](CCCNC(=N)N)C(N)=O)c1	> 50	5.5	2.4	6.3	5.7	7.2	4.3	Tde	Active
CC[C@]1(O)C[C@@H]2CN(CCc3c([nH]c4ccccc34)[C@@](C(=O)OC)(c3cc4c(cc3OC)N(C)[C@H]3[C@@](O)(C(=O)OC)[C@H](OC(C)=O)[C@]5(CC)C=CCN6CC[C@]43[C@@H]65)C2)C1 [VINBLASTINE]	4.58	> 40	–	–	–	–	–	–	–
CCC(=C(c1ccc(OCCN2CCCCCC2)cc1)c1ccc(OCCN2CCCCCC2)cc1)c1cccc(C(=O)NCC(=O)N[C@@H](CC(C)C)C(=O)N[C@@H](CC(C)C)C(=O)N[C@@H](CCC(=O)O)C(N)=O)c1	6.1	24	–	–	–	–	–	–	–
CCC(=C(c1ccc(OCCN2CCCCCC2)cc1)c1ccc(OCCN2CCCCCC2)cc1)c1cccc(C(=O)NCC(=O)N[C@@H](CCCNC(=N)N)C(=O)N[C@@H](CCCNC(=N)N)C(=O)N[C@@H](CCCNC(=N)N)C(=O)N[C@@H](CCCNC(=N)N)C(N)=O)c1 (X1-GRRRR-NH2)	> 8	> 40	–	–	–	–	–	–	–
CCC(=C(c1ccc(OCCN2CCCCCC2)cc1)c1ccc(OCCN2CCCCCC2)cc1)c1cccc(CNC(=O)CN[C@@H](CCCNC(=N)N)C(=O)N[C@@H](CCCNC(=N)N)C(=O)N[C@@H](CCCNC(=N)N)C(=O)N[C@@H](CCCNC(=N)N)C(=O)N[C@@H](CCCNC(=N)N)C(=O)N[C@@H](CCCNC(=N)N)C(=O)NC(C)=O)c1	> 8	> 40	–	–	–	–	–	–	–
CCC(=C(c1ccc(OCCN2CCCCCC2)cc1)c1ccc(OCCN2CCCCCC2)cc1)c1cccc(C(=O)NCC(=O)N[C@@H](CC(C)C)C(=O)N[C@@H](CC(C)C)C(=O)N[C@@H](CC(C)C)C(=O)NCC(=O)NCC(=O)NCC(=O)NCC(N)=O)c1 (X1-GLLLGGGG-NH2)	1.1	5	–	–	–	–	–	–	–
Ac-RRRRRRRRG-OH	> 8	> 40	–	–	–	–	–	–	–
CCC(=C(c1ccc(OCCN2CCCCCC2)cc1)c1ccc(OCCN2CCCCCC2)cc1)c1cccc(CNC(=O)CN[C@@H](CC(C)C)C(=O)N[C@@H](CC(C)C)C(=O)N[C@H](C(=O)N[C@@H](Cc2ccc(O)cc2)C(=O)NC(C)=O)C(C)C)c1	0.37	> 40	–	–	–	–	–	–	–
CCC(=C(c1ccc(OCCN2CCCCCC2)cc1)c1ccc(OCCN2CCCCCC2)cc1)c1ccccc1	1.02	> 100	–	–	11	–	3.6	Tde	Active

The next lines start with results.

IC50 [1] [µM]	IC50 [2] [µM]	IC50 [3] [µM]	IC50 [4] [µM]	IC50 [5] [µM]	Compound	CC50 [6] [µM]	CC50 [7] [µM]	Activity [8]	Activity [9]
0.89	9.1	–	–	–	CCC(=C(c1ccc(OCCN2CCCCCC2)cc1)c1ccc(OCCN2CCCCCC2)cc1)c1cccc(C(=O)NCC(=O)N[C@@H](CC(C)C)C(=O)N[C@@H](CC(C)C)C(=O)N[C@H](C(=O)N[C@@H](Cc2ccc(O)cc2)C(=O)NCC(=O)NCC(N)=O)C(C)C)c1 (X1-GLLVYGG-NH2)	–	–	–	–
> 8	> 40	–	–	–	CCC(=C(c1ccc(OCCN2CCCCCC2)cc1)c1ccc(OCCN2CCCCCC2)cc1)c1cccc(CNC(=O)CN[C@@H](CCCNC(=N)N)C(=O)N[C@@H](CCCNC(=N)N)C(=O)N[C@@H](CCCNC(=N)N)C(=O)N[C@@H](CCCNC(=N)N)C(=O)NC(C)=O)c1	–	–	–	–
> 40	9.4	6	2.1	2.1	CCC(=C(c1ccc(OCCN2CCCCCC2)cc1)c1ccc(OCCN2CCCCCC2)cc1)c1cccc(C(=O)NCC(=O)N[C@@H](CCCNC(=N)N)C(=O)N[C@@H](CCCNC(=N)N)C(=O)N[C@@H](CCCNC(=N)N)C(=O)N[C@@H](CCCNC(=N)N)C(=O)N[C@@H](CCCNC(=N)N)C(=O)N[C@@H](CCCNC(=N)N)C(=O)N[C@@H](CCCNC(=N)N)C(=O)N[C@@H](CCCNC(=N)N)C(=O)NC(C)=O)c1	4.5	2.7	Tde	Active
0.89	26	–	–	–	CCC(=C(c1ccc(OCCN2CCCCCC2)cc1)c1ccc(OCCN2CCCCCC2)cc1)c1cccc(C(=O)NCC(=O)N[C@@H](CC(C)C)C(=O)N[C@@H](CC(C)C)C(=O)N[C@H](C(=O)N[C@@H](Cc2ccc(O)cc2)C(N)=O)C(C)C)c1 (X1-GLLVY-NH2)	–	–	–	–
> 8	> 40	–	–	–	CCC(=C(c1ccc(OCCN2CCCCCC2)cc1)c1ccc(OCCN2CCCCCC2)cc1)c1cccc(C(=O)NCC(=O)N[C@@H](CCCNC(=N)N)C(=O)N[C@@H](CCCNC(=N)N)C(=O)N[C@@H](CCCNC(=N)N)C(=O)N[C@@H](CCCNC(=N)N)C(=O)N[C@@H](CCCNC(=N)N)C(=O)N[C@@H](CCCNC(=N)N)C(N)=O)c1	–	–	–	–

— ChEMBL document CHEMBL4196013, “Ridaifen-F conjugated with cell-penetrating peptides inhibits intracellular proteasome activities and induces drug-resistant cell death” (Eur J Med Chem, 2018)
